Experimental findings from ChEMBL document CHEMBL1667771, “The discovery of furo[2,3-c]pyridine-based indanone oximes as potent and selective B-Raf inhibitors” (Bioorg Med Chem Lett, 2011) are described below.

Data set [1] has as its target Cytochrome P450 2C19 (Homo sapiens, UniProt P33261). In words: Inhibition of CYP2C19. Type of data set: ADME.
In data set [2] the target is T1, Serine/threonine-protein kinase B-raf (Homo sapiens, UniProt P15056, V600E). In words: Inhibition of B-Raf V600E mutant.
T1 sequence (P15056 2-766 V600E limits assumed): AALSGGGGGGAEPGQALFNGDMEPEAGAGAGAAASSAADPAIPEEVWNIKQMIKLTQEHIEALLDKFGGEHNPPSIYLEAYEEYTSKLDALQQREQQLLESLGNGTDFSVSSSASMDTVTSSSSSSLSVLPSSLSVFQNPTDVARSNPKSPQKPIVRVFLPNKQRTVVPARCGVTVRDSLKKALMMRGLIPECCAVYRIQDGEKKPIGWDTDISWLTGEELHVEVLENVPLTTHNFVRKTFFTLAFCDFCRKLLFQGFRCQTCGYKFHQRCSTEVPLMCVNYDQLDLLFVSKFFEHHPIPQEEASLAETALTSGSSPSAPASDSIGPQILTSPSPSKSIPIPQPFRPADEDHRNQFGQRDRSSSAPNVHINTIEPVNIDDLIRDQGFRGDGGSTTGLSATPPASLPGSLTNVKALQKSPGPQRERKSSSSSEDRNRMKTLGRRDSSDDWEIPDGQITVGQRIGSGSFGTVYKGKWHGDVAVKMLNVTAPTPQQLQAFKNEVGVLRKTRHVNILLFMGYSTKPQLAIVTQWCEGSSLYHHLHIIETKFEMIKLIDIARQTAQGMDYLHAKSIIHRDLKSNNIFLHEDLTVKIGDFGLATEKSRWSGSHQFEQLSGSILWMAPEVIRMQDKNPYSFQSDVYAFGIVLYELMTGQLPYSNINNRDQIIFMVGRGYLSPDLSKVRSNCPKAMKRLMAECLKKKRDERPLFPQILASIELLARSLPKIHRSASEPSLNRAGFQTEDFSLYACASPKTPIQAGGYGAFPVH
The target of data set [3] is T2, Cytochrome P450 1A2 (Homo sapiens, UniProt P05177).
T2 sequence (P05177 whole entry): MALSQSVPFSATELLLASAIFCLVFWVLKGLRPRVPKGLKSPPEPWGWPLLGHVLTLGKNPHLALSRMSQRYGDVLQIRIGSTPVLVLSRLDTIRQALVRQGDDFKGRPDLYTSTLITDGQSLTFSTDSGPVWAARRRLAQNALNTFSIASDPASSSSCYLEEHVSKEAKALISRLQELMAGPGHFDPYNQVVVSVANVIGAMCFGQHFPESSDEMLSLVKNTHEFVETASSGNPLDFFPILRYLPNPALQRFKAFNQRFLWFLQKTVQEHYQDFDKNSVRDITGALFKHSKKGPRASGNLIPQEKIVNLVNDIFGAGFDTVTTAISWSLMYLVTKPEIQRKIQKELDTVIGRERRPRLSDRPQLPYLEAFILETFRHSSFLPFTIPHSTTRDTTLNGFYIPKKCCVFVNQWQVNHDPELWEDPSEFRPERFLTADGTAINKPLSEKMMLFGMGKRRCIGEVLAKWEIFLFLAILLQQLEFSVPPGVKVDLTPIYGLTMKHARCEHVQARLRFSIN
In words: Inhibition of CYP1A2. The data set is classed as ADME.

For data set [4], the target named is T1, Serine/threonine-protein kinase B-raf. The data set can be described thus: Inhibition of B-Raf V600E mutant assessed as inhibition of phosphorylated ERK production by cell based assay. In short, it runs like this:
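Cell-based readout of phospho-ERK production. The IC50 is the average of three experiments.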

In data set [5] the target is Cytochrome P450 3A4 (Homo sapiens, UniProt P08684). In words: Inhibition of CYP3A4. Type of data set: ADME.
Chain of Cytochrome P450 3A4 (P08684 whole entry): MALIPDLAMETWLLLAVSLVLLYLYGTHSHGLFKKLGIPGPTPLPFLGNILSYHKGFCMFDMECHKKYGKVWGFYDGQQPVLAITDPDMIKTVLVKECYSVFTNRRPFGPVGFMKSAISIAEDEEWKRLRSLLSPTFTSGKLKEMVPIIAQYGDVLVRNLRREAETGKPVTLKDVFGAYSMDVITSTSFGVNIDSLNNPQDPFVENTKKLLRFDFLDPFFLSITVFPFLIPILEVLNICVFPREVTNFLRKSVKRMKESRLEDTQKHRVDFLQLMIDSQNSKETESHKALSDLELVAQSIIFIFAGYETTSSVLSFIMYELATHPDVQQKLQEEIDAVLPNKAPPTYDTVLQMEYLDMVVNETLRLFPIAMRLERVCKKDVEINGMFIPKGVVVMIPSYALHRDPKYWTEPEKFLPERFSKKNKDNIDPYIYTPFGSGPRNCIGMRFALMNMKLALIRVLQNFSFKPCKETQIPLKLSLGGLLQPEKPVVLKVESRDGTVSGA
Data set [6] has as its system Caco-2. The data set can be described thus: Permeability ratio of the compound across human Caco2 cells. The data set is classed as ADME, cell-based. On the technique in general: Passage across Caco-2 layers is used to estimate intestinal permeability.
A short description of data set [7]: Permeability of the compound across human Caco2 cells. The data set is classed as ADME, cell-based. Conditions: caco-2, read-out: permeability. In a few lines: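 Caco-2 permeability is reported as a class: low (<2 × 10^-6 cm/s), medium (2–8 × 10^-6 cm/s), high (>8 × 10^-6 cm/s).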
Data set [8] in a line: Aqueous solubility of the compound at pH 6.5. Type of data set: physicochemical.

Structures are written as SMILES. Where only a bound is given, the exact number is not on record here.

Chain of Cytochrome P450 2C19 (P33261 whole entry): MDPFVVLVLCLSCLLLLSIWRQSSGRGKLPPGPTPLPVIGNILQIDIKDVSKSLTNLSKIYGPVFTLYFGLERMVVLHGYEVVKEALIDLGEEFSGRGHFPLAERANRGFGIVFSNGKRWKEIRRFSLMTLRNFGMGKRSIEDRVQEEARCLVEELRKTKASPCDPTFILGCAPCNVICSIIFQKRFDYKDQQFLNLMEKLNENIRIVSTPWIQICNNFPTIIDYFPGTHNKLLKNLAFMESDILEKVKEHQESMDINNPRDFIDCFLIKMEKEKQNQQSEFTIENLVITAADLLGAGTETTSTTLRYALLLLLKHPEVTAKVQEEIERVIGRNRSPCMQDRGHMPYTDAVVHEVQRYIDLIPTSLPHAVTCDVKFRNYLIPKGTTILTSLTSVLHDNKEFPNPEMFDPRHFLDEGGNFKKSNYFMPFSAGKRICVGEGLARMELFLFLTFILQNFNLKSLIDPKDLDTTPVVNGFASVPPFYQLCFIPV

What is called IC50 is the concentration needed to halve the response being measured. With `CCOC(=O)c1oc2cnccc2c1Nc1ccc2c(c1)CC/C2=N/O`, the IC50 is 1180 nM in data set [1]; < 2 nM in data set [2]; > 25000 nM in data set [3]; 30 nM in data set [4]; 8300 nM in data set [5].
As to `NCc1ccc(Nc2c(-c3ccccc3)nc3cnccn23)cc1`, in data set [2], the IC50 is 1400 nM.
Regarding `Clc1ccc(Nc2c(-c3ccccc3)nc3cnccn23)cc1`, the figures for the IC50 in data set [2] and in data set [4] were 570 nM and 76000 nM, respectively.
`Cc1nc2cnccn2c1Nc1ccc(Cl)cc1` gave an IC50 in data set [2] of 1200 nM.
For `CCOC(=O)c1nc2cnccn2c1Nc1ccc2c(c1)CC/C2=N\O`, the figures for the IC50 in data set [2] and in data set [4] were 16 nM and 3100 nM, respectively.
On to `O/N=C1/CCc2cc(Nc3c(-c4ccccc4)nc4cnccn34)ccc21`, for which the IC50 in data set [2] was determined as 35 nM; in data set [4] it was 19000 nM.
On the same counts, the results for `O/N=C1/CCc2cc(Nc3c(-c4cccnc4)nc4cnccn34)ccc21` are 47 nM and 16000 nM.
For `O/N=C1/CCc2cc(Nc3c(-c4ccco4)nc4cnccn34)ccc21`, in that order: 4 nM and 1400 nM.
For `CCOC(=O)c1sc2cnccc2c1Nc1ccc2c(c1)CC/C2=N/O`, the half-inhibitory concentration (IC50) in data set [1] is 129 nM; in data set [2], 3 nM; in data set [3], 616 nM; in data set [4] it was 280 nM; in data set [5], 50 nM.
Consider `CN(C)C(=O)c1sc2cnccc2c1Nc1ccc2c(c1)CC/C2=N/O`, for which the IC50 was 40 nM in data set [2] and 5800 nM in data set [4].
For `CN(C)CCNC(=O)c1sc2cnccc2c1Nc1ccc2c(c1)CC/C2=N/O`, in that order: 52 nM and 8200 nM.
On to `O/N=C1/CCc2cc(Nc3csc4cnccc34)ccc21`, for which the IC50 in data set [2] came out at 32 nM; in data set [4], 7300 nM.
For `O/N=C1/CCc2cc(Nc3c(-c4ccccc4)sc4cnccc34)ccc21`, the IC50 amounted to 3 nM in data set [2] and 1500 nM in data set [4].
As for `O/N=C1/CCc2cc(Nc3c(-c4cccnc4)sc4cnccc34)ccc21`, the results for the IC50 in data set [2] and in data set [4] were 3 nM and 170 nM, respectively.
Take `CCCC(=O)c1sc2cnccc2c1Nc1ccc2c(c1)CC/C2=N/O`: the results for the IC50 in data set [2] and in data set [4] were < 2 nM and 140 nM, respectively.
Consider `CN(C)C(=O)c1oc2cnccc2c1Nc1ccc2c(c1)CC/C2=N\O`, for which the IC50 in data set [2] was 5 nM; in data set [4], 340 nM.
Usually solubility stands for how much of the substance goes into solution per volume. Higher therefore signals much dissolved substance. For `CN(C)CCNC(=O)c1oc2cnccc2c1Nc1ccc2c(c1)CC/C2=N\O`, the Ratio in data set [6] is recorded as 0.9. Also, the Papp in data set [7] is > 8 ×10⁻⁶ cm/s. For the same compound, the solubility in data set [8] is > 1000 µg/mL. Moreover, the figures for the IC50 in data set [2] and in data set [4] were 2 nM and 40 nM, respectively.
Regarding `Cc1ccc(-c2oc3cnccc3c2Nc2ccc3c(c2)CC/C3=N\O)cc1`, the IC50 was 3 nM in data set [2] and 2000 nM in data set [4].
On to `O/N=C1\CCc2cc(Nc3c(-c4ccccn4)oc4cnccc34)ccc21`, for which the values for the IC50 in data set [2] and in data set [4] were < 2 nM and 150 nM, respectively.
Regarding `O/N=C1/CCc2cc(Nc3c(-c4cccnc4)oc4cnccc34)ccc21`, the IC50 in data set [2] was < 2 nM; in data set [4] it was 960 nM.
On the same counts, the results for `Cc1cc(-c2oc3cnccc3c2Nc2ccc3c(c2)CC/C3=N\O)no1` are < 2 nM and 365 nM.
On to `O/N=C1\CCc2cc(Nc3c(-c4ncccn4)oc4cnccc34)ccc21`, for which, in data set [6], the Ratio came to 0.9. Besides, the Papp in data set [7] was > 8 ×10⁻⁶ cm/s. For the same compound, the IC50 in data set [2] came out at 0.2 nM; in data set [4] it was 5 nM.
Consider `Oc1cc(-c2nc(-c3ccccc3)[nH]c2-c2ccncc2)ccc1Cl`, for which, in data set [2], the IC50 came out at 10 nM.
